These results are taken from paper PMC8771160 (Oncology Reports, 2022).

Some results are limits rather than exact numbers.

Series [1] has as its system BC3. Briefly: Cell proliferation assay. It is filed as cell-based. Particulars: KSHV (+) cell line BC3, 24 h. In a few lines: (§1)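 PEL lines, KSHV-negative B-lymphoma lines or PBMCs were seeded at 1×10^4 cells/well and cultured with or without test compound at 37°C for 24 h. Cell Count Reagent SF was added (10 µl to 90 µl suspension) for 2 h at 37°C, and OD was read at 450 nm. Viability is expressed as % of untreated cells.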

The test system of series [2] is KSHV-uninfected B cell lines. Put plainly: Cell proliferation assay, KSHV-uninfected B cell lines as a group. Particulars: 6.25 and 12.5 µM, 24 h. Type of series: cell-based. The method in brief: as §1
In series [3] the test system is DG75. Briefly: Cell proliferation assay. It is filed as cell-based. Particulars: KSHV (−) cell line DG75, 24 h. The method in brief:
as §1

Series [4] concerns HIV RT. Conditions: cited from earlier work.
For series [5], the system named is cancer cell proliferation. Conditions: cited from earlier work.
Series [6] deals with influenza virus endonuclease. Particulars: cited from earlier work.
The test system of series [7] is BCBL1. Briefly: Cell proliferation assay. It is filed as cell-based. Conditions: KSHV (+) cell line BCBL1, 24 h. The method in brief: as §1
In series [8] the test system is Ramos. Put plainly: Cell proliferation assay. It is filed as cell-based. Particulars: KSHV (−) cell line Ramos, 24 h. The method in brief:
as §1

Series [9] concerns HBL6. Briefly: Cell proliferation assay. It is filed as cell-based. Conditions: KSHV (+) cell line HBL6, 24 h. The method in brief:
as §1

In series [10] the test system is HCV NS5B. Particulars: cited from earlier work.

As for “1,1,1′,1′-tetramethyl [60]fullerenodipyrrolidinium diiodide [Derivative #1]”, the 50% cytotoxic concentration (CC50) – broadly, the concentration that lowers cell viability or growth by half – in series [1] is 15.5 µM; in series [3], 23.4 µM; in series [7] it was above 25 µM; in [8] it was 24.9 µM; in series [9], 19.7 µM. The “viability of DG75 and Ramos cells compared with the controls” value in series [2] is on record as “increased the viability”. Also, the “HIV RT inhibitory activity” value in series [4] is reported as “displayed HIV RT inhibitory activity”. The cancer cell proliferation entry in series [5] is recorded as “suppressed cancer cell proliferation”. Also, the “influenza virus endonuclease inhibitory activity” value in [6] is on record as “inhibitory activities”. In series [10], the “HCV NS5B inhibitory activity” value is given as “inhibiting”.
